From PubChem BioAssay come the findings set out here.

SMILES strings stand for the structures. Calls of active or inactive are those of the source. Cut-off read from the data, not from the text of the source, unless noted: active = inhibition above about 30%; inactive = the rest.

Assay [1] can be described thus: Her2 expression decrease, cell viability multiplex – SKBR3 breast tumor cells, AlphaScreen, ATP viability, primary screen (AID 461;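 active = Her2 level under about 52% in both replicate screens, with viability over 70% of control, limit read from the data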;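 for Her2 level: lower value means less Her2 protein in the cells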;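 for viability: percent of carrier control wells set as 100% viability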). The note with it: SKBR3 Her2 protein level, 18-24 h, measured here: SKBR3 viability, ATP luminescence, at 10 µM. (In general: Alpha assays give light when donor and acceptor beads are brought close together.)
Assay [2] deals with Receptor tyrosine-protein kinase erbB-2 (Homo sapiens) (UniProt P04626). The assay is described as above. The note with it: 18-24 h, at 10 µM, stronger effect = lower value.
Assay [3] can be described thus: reduced viability of SK-BR-3 breast cancer cells – cell-based, 24 h, human, pilot screen (AID 572;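 active = viability at or below 10% of carrier control in both of two separate runs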;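 note: compound exposure lasted between 18 and 24 h rather than exactly 24 h; 100% = carrier-treated control wells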). The note with it: SK-BR-3 viability, CellTiter-Glo luminescence, at 10 µM, stronger effect = lower value.
Assay [4] is described as follows: HUVEC growth inhibition – cell-based, human, primary screen (AID 575;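 active = viability at or below 30% in both replicate assays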;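 note: 100% = median of untreated cell wells with 0.1% DMSO on each plate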). Particulars: HUVEC proliferation, CellTiter-Glo luminescence, 72 h; at 10 µM; stronger effect = lower value. An outline of the steps: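 Test system: primary human umbilical vein endothelial cells. Quantity: 1250 cells/well. Compound: single 10 µM dose, 0.1% DMSO, from 5x medium stock. Timing: 72 h treatment at 37 °C. Detection: ATP-based CellTiter-Glo luminescent read. Benchmarks: vehicle and MePR control wells. Format: 384-well plates coated with collagen.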
A general note: ATP-based viability assays read luminescence as a measure of living cells.

Assay [5] is described as follows: H69AR cell proliferation blockers – human, duplicate replicates, primary screen (AID 580;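 active = viability at or under a set limit in both replicates, limit being median viability minus 3 SD, cut at about 48% in these data, passing the limit was not always enough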;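 note: 100% = mean luminescence of untreated wells and 0% = no signal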). The note with it: H69AR lung tumor cells viability, ATP luminescence, 72 h; at 10 µM; stronger effect = lower value.
Assay [6] is described as follows: MRP1 drug-resistance reversers in H69AR cells – cell-based, doxorubicin co-treatment, pilot screen (AID 601;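 active = viability loss from added drug above about 55%, and viability with drug at most 40%, in both replicates, limit read from the data, passing the limit was not always enough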). Particulars: CellTiter-Glo, 72 h, at 10 µM; for differential viability (reversal): stronger effect = higher value.
A short description of assay [7]: yeast transport mutant growth inhibition pilot in 384-well plates, post-Golgi transport modulator project (AID 636; in the data active = inhibition above about 31%). The note with it: absorbance 615 nm, about 18 h, stronger effect = higher value.
Assay [8] in a line: growth suppression of yeast trafficking mutant, preliminary HTS, modulators of trafficking downstream of Golgi apparatus project, 1536-format plate, OD 615 nm (AID 637). Particulars: yeast transport mutant growth, absorbance 615 nm, 18 h; stronger effect = higher value.
Where [9] appears, read: H69AR cells + 2 uM doxorubicin, measured here: viability with 2 uM doxorubicin, stronger effect = lower value.
Setting [10] is: H69AR cells, compound alone cytotoxicity.

Chain of Receptor tyrosine-protein kinase erbB-2 (Homo sapiens) (P04626 whole entry, looked up): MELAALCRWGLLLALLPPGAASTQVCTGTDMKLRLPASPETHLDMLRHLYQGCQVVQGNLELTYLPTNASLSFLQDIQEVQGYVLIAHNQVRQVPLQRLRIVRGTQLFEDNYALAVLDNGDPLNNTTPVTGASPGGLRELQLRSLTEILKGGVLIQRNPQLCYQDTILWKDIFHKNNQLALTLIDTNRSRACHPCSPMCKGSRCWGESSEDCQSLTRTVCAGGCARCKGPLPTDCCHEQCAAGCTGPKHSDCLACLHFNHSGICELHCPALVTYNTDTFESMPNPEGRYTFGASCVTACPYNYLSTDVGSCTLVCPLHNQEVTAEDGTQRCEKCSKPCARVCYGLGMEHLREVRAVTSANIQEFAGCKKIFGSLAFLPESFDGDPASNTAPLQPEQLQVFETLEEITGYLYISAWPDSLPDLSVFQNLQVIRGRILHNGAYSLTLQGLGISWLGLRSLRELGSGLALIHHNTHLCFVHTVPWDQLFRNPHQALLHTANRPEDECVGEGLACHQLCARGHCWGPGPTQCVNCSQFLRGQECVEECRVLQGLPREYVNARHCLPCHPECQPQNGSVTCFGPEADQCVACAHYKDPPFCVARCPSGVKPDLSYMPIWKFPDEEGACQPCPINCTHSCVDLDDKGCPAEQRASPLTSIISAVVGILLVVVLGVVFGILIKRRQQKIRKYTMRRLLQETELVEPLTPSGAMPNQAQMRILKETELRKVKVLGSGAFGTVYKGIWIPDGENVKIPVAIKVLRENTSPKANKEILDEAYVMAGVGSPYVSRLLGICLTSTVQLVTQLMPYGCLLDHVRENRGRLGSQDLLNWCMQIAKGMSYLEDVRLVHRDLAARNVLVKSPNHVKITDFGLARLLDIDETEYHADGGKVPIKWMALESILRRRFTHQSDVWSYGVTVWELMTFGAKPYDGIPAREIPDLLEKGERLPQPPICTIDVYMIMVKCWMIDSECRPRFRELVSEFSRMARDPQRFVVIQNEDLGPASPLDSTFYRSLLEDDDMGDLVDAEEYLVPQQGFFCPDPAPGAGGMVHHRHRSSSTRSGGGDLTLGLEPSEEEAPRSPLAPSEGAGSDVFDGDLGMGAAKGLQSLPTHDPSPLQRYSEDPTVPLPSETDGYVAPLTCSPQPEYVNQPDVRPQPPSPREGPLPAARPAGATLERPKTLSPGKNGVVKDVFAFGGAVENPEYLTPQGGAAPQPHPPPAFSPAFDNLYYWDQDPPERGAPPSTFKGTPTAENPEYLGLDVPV

A word on the viability: it is a read-out of living cells in per cent, often relative to untreated cells. As a reminder, the inhibition is the change of the read-out against control, counted positive when it falls. `CCOC(=O)c1sc(NC(=O)CSc2nnc3c4ccccc4n(CC)c3n2)nc1C`: the viability is 83.5% in assay [1]; 83.5% (inactive) in assay [3]; 104% (inactive) in assay [4]; 96.2% (inactive) in assay [5]; 96.7% in assay [6] (setting [9]); 96.2% in assay [6] (setting [10]). Also, the Her2 level in assay [2] was 104% (inactive). Moreover, the differential viability (reversal) in assay [6] (H69AR cells + 2 uM doxorubicin) was -0.44% (inactive). Besides, the figures for the inhibition in assay [7] and in assay [8] were 1.67% (inactive) and -3.33% (inactive), respectively.

As for `CCOC(=O)c1cn(CC)c2cc(N3CCOCC3)c(F)cc2c1=O`, the viability is 104% in assay [1]; 104% (inactive) in assay [3]; 94.6% (inactive) in assay [4]; 90.8% (inactive) in assay [5]; 101% in assay [6] (setting [9]); 90.8% in assay [6] (setting [10]). Further, the Her2 level in assay [2] is 106% (inactive). In addition, in assay [6] (H69AR cells + 2 uM doxorubicin), the differential viability (reversal) was -10.3% (inactive). Also, the figures for the inhibition in assay [7] and in assay [8] were 2.16% (inactive) and -0.63% (inactive), respectively.

In the case of `CCOc1cc(C(=O)N2CCN=C2SC)cc(OCC)c1OCC`, the viability is 91.5% in assay [1]; 91.5% (inactive) in assay [3]; 87.4% (inactive) in assay [4]; 105% (inactive) in assay [5]; 95.2% in assay [6] (setting [9]); 105% in assay [6] (setting [10]). Further, the Her2 level in assay [2] is 83% (inactive). Moreover, the differential viability (reversal) in assay [6] (H69AR cells + 2 uM doxorubicin) was 10.1% (inactive). Moreover, the inhibition in assay [7] is -4.73% (inactive); in assay [8] it was 9.05% (inactive).

`CC(C)(C)NC(=O)Cn1nnc(-c2cccs2)n1`: the viability in assay [1] is 94%; in assay [3], 94% (inactive); in assay [4], 101% (inactive); in assay [5] it was 92.2% (inactive); in assay [6] (setting [9]), 79.1%; in assay [6] (setting [10]), 92.2%. Also, the Her2 level in assay [2] is 84% (inactive). Besides, the differential viability (reversal) in assay [6] (H69AR cells + 2 uM doxorubicin) is 13.1% (inactive). For the same molecule, the results for the inhibition in assay [7] and in assay [8] were -3.87% (inactive) and 0% (inactive), respectively.

Regarding `CCOc1ccc(C(=O)N(Cc2ccc(N(C)C)cc2)C2CCS(=O)(=O)C2)cc1` (stereo not given), the viability in assay [1] was 114%; in assay [3], 114% (inactive); in assay [4], 101% (inactive); in assay [5], 88.1% (inactive); in assay [6] (setting [9]), 105%; in assay [6] (setting [10]), 88.1%. The Her2 level in assay [2] is 121% (inactive). The differential viability (reversal) in assay [6] (H69AR cells + 2 uM doxorubicin) was -16.6% (inactive). The inhibition is -1.18% (inactive) in assay [7] and 2.79% (inactive) in assay [8].

On to `CCC(=O)Nc1ccc(NC(=O)c2cccc(OC)c2)nc1`, for which the viability in assay [1] is 94%; in assay [3], 94% (inactive); in assay [4], 101% (inactive); in assay [5], 97.8% (inactive); in assay [6] (setting [9]) it was 90.2%; in assay [6] (setting [10]), 97.8%. In assay [2], the Her2 level was 92.5% (inactive). In addition, the differential viability (reversal) in assay [6] (H69AR cells + 2 uM doxorubicin) is 7.67% (inactive). For the same molecule, the results for the inhibition in assay [7] and in assay [8] were 0.14% (inactive) and -6.56% (inactive), respectively.

As for `COc1cc(-c2nnc(SCc3c(F)cccc3Cl)o2)cc(OC)c1OC`, the viability was 70.5% in assay [1]; 70.5% (inactive) in assay [3]; 68.5% (inactive) in assay [4]; 85.2% (inactive) in assay [5]; 81.3% in assay [6] (setting [9]); 85.2% in assay [6] (setting [10]). Also, in assay [2], the Her2 level is 103% (inactive). The differential viability (reversal) in assay [6] (H69AR cells + 2 uM doxorubicin) is 3.85% (inactive). Besides, the inhibition in assay [7] was -4.19% (inactive); in assay [8], -4.1% (inactive).

With `COc1ccc(S(=O)(=O)Nc2ccc(F)c(F)c2)cc1Cl`, the viability was 74% in assay [1]; 74% (inactive) in assay [3]; 90.4% (inactive) in assay [4]; 90.2% (inactive) in assay [5]; 92.8% in assay [6] (setting [9]); 90.2% in assay [6] (setting [10]). Moreover, in assay [2], the Her2 level is 82.5% (inactive). Besides, the differential viability (reversal) in assay [6] (H69AR cells + 2 uM doxorubicin) is -2.64% (inactive). Moreover, the inhibition in assay [7] is -4.59% (inactive); in assay [8], 4.26% (inactive).

For the molecule `Cc1nc(NS(=O)(=O)c2ccccc2)sc1NC(=O)OC(C)C`, the viability in assay [1] is 97%; in assay [3], 97% (inactive); in assay [4] it was 90.3% (inactive); in assay [5], 99.9% (inactive); in assay [6] (setting [9]), 98.7%; in assay [6] (setting [10]), 99.9%. In assay [2], the Her2 level is 106% (inactive). The differential viability (reversal) in assay [6] (H69AR cells + 2 uM doxorubicin) was 1.17% (inactive). In addition, the inhibition is -3.29% (inactive) in assay [7] and -12.5% (inactive) in assay [8].

Regarding `CCN1C(=O)Cc2cc(S(=O)(=O)N3CCOCC3)ccc21`, the viability is 105% in assay [1]; 105% (inactive) in assay [3]; 96.1% (inactive) in assay [4]; 98% (inactive) in assay [5]; 100% in assay [6] (setting [9]); 98% in assay [6] (setting [10]). The Her2 level in assay [2] is 110% (inactive). For the same molecule, the differential viability (reversal) in assay [6] (H69AR cells + 2 uM doxorubicin) was -2.08% (inactive). For the same molecule, the inhibition was -6.4% (inactive) in assay [7] and -0.63% (inactive) in assay [8].

Regarding `Cc1ccc(-c2nnn(CC(=O)NC3CC4CCC3C4)n2)cc1` (stereo not given), the viability is 109% in assay [1]; 109% (inactive) in assay [3]; 118% (inactive) in assay [4]; 93.3% (inactive) in assay [5]; 88.2% in assay [6] (setting [9]); 93.3% in assay [6] (setting [10]). The Her2 level in assay [2] was 91% (inactive). The differential viability (reversal) in assay [6] (H69AR cells + 2 uM doxorubicin) is 5.1% (inactive). In addition, the results for the inhibition in assay [7] and in assay [8] were -6.58% (inactive) and -6.77% (inactive), respectively.

With `COc1cccc(N2C(=O)C(O)=C(C(C)=O)C2c2ccc(OC)c(OC)c2)c1` (stereo not given), the viability in assay [1] is 94.5%; in assay [3] it was 94.5% (inactive); in assay [4], 109% (inactive); in assay [5] it was 100% (inactive); in assay [6] (setting [9]), 93%; in assay [6] (setting [10]), 100%. Also, in assay [2], the Her2 level was 94% (inactive). Moreover, the differential viability (reversal) in assay [6] (H69AR cells + 2 uM doxorubicin) is 7.03% (inactive). The inhibition in assay [7] was 0.26% (inactive); in assay [8], 4.75% (inactive).

In the case of `Cc1nc2cccc(C(=O)NC3CCCCC3)c2o1`, the viability was 100% in assay [1]; 100% (inactive) in assay [3]; 98.6% (inactive) in assay [4]; 93.1% (inactive) in assay [5]; 84.2% in assay [6] (setting [9]); 93.1% in assay [6] (setting [10]). For the same molecule, in assay [2], the Her2 level was 101% (inactive). The differential viability (reversal) in assay [6] (H69AR cells + 2 uM doxorubicin) was 8.96% (inactive). In addition, the inhibition in assay [7] is -3.73% (inactive); in assay [8], 7.05% (inactive).

On to `Cc1cc(NCCN2CCCCC2)n2c(nc3ccccc32)c1C#N`, for which the viability in assay [1] was 87.5%; in assay [3], 87.5% (inactive); in assay [4], 96.2% (inactive); in assay [5], 85.1% (inactive); in assay [6] (setting [9]), 92.6%; in assay [6] (setting [10]) it was 85.1%. Also, in assay [2], the Her2 level is 65.5% (inactive). The differential viability (reversal) in assay [6] (H69AR cells + 2 uM doxorubicin) was -7.47% (inactive). Besides, the inhibition in assay [7] was -5.6% (inactive); in assay [8], 4.1% (inactive).
